Source: ChEMBL document CHEMBL1933017, “Synthesis and biological evaluation of some thiazolidinones as antimicrobial agents” (2012)
Values after ≈ are worked out from the molar mass of the structure shown.

How the values were obtained:
Shigella flexneri [1] = experiment: Antibacterial activity against Shigella flexneri at 100 ug/disc after 24 hrs by disc diffusion method; type: functional; settings: read-out: DIZ
How it was run: (§1)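 Paper disc diffusion on autoclaved Mueller-Hinton agar poured 5 mm deep. Agar was swab-inoculated with 10⁵ CFU/mL suspension (0.5 McFarland). Discs 6.25 mm across were soaked in compound solution in DMSO (3.12–100 µg/mL) and plates incubated 24 h at (37 ± 1) °C. Read-out was inhibition zone (mm). DMSO control disc; ciprofloxacin or ketoconazole reference, 100 µg/disc. Mean of three independent experiments.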

Aspergillus clavatus [2] = experiment: Antifungal activity against Aspergillus clavatus after 48 hrs by agar streak dilution method; type: functional
How it was run: (§2)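 Fungal MIC by agar streak dilution on Sabouraud dextrose agar, poured 4–5 mm deep. Compound from a DMSO stock (100 μg/mL) was incorporated at serial concentrations of 3.12–100 µg/mL. Plates were inoculated with about 10⁵ CFU/mL of suspension and incubated at (37 ± 1) °C for 48 h. Each value is the mean of three independent experiments.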

Bacillus cereus [3] = experiment: Antibacterial activity against Bacillus cereus at 100 ug/disc after 24 hrs by disc diffusion method; type: functional; settings: read-out: DIZ; how it was run: as §1
Proteus vulgaris [4] = experiment: Antibacterial activity against Proteus vulgaris at 100 ug/disc after 24 hrs by disc diffusion method; type: functional; settings: read-out: DIZ; how it was run: as §1
Candida albicans [5] = experiment: Antifungal activity against Candida albicans after 48 hrs by agar streak dilution method; type: functional; how it was run: as §2
Klebsiella pneumoniae [6] = experiment: Antibacterial activity against Klebsiella pneumoniae at 100 ug/disc after 24 hrs by disc diffusion method; type: functional; settings: read-out: DIZ; how it was run: as §1
Pseudomonas aeruginosa [7] = experiment: Antibacterial activity against Pseudomonas aeruginosa […] after 24 hrs by agar streak dilution method; type: functional
Aspergillus fumigatus [8] = experiment: Antifungal activity against Aspergillus fumigatus at 100 ug/disc after 24 hrs by disc diffusion method; type: functional; settings: read-out: DIZ; how it was run: as §1
Salmonella typhi [9] = experiment: Antibacterial activity against Salmonella Typhi at 100 ug/disc after 24 hrs by disc diffusion method; type: functional, Salmonella enterica subsp. enterica serovar Typhi; settings: Salmonella enterica, read-out: DIZ
How it was run: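 Paper disc diffusion on Mueller-Hinton agar poured 5 mm deep; 10⁵ CFU/mL suspension (0.5 McFarland) swabbed over surface. 6.25 mm filter paper discs soaked in compound in DMSO, incubated 24 h at (37 ± 1) °C; inhibition zone diameter in mm. DMSO disc as blank; ciprofloxacin 100 µg/disc as reference. Mean of three independent experiments.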

Pseudomonas aeruginosa [10] = experiment: Antibacterial activity against Pseudomonas aeruginosa at 100 ug/disc after 24 hrs by disc diffusion method; type: functional; settings: read-out: DIZ; how it was run: as §1
Aspergillus niger [11] = experiment: Antifungal activity against Aspergillus niger at 100 ug/disc after 24 hrs by disc diffusion method; type: functional; settings: read-out: DIZ; how it was run: as §1
Aspergillus fumigatus [12] = experiment: Antifungal activity against Aspergillus fumigatus after 48 hrs by agar streak dilution method; type: functional; how it was run: as §2
Staphylococcus aureus [13] = experiment: Antibacterial activity against Staphylococcus aureus after 24 hrs by agar streak dilution method; type: functional
How it was run: (§3)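 MIC by agar streak dilution. Graded amounts of DMSO stock (100 μg/mL) were mixed into molten sterile nutrient agar and poured 4–5 mm deep. Serial concentrations spanned 3.12–100 µg/mL. Plates were inoculated with about 10⁵ CFU/mL of bacterial suspension and incubated at (37 ± 1) °C for 24 h. Each value is the mean of three independent experiments.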

Salmonella typhi [14] = experiment: Antibacterial activity against Salmonella Typhi after 24 hrs by agar streak dilution method; type: functional, Salmonella enterica subsp. enterica serovar Typhi; settings: Salmonella enterica
How it was run: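 Agar streak dilution: DMSO stock (100 µg/mL) graded into molten sterile nutrient agar, poured 4–5 mm deep and solidified. Plates carry serial dilutions spanning 3.12–100 µg/mL. Applied ~10⁵ CFU/mL suspension, then incubated 24 h at (37 ± 1) °C. MIC read as the lowest inhibitory concentration; each value is the mean of three independent experiments.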

Escherichia coli [15] = experiment: Antibacterial activity against Escherichia coli at 100 ug/disc after 24 hrs by disc diffusion method; type: functional; settings: read-out: DIZ; how it was run: as §1
Escherichia coli [16] = experiment: Antibacterial activity against Escherichia coli after 24 hrs by agar streak dilution method; type: functional; how it was run: as §3
Proteus vulgaris [17] = experiment: Antibacterial activity against Proteus vulgaris after 24 hrs by agar streak dilution method; type: functional; how it was run: as §3
Aspergillus clavatus [18] = experiment: Antifungal activity against Aspergillus clavatus at 100 ug/disc after 24 hrs by disc diffusion method; type: functional; settings: read-out: DIZ; how it was run: as §1
Klebsiella pneumoniae [19] = experiment: Antibacterial activity against Klebsiella pneumoniae […] after 24 hrs by agar streak dilution method; type: functional
Aspergillus niger [20] = experiment: Antifungal activity against Aspergillus niger after 48 hrs by agar streak dilution method; type: functional; how it was run: as §2
Bacillus cereus [21] = experiment: Antibacterial activity against Bacillus cereus after 24 hrs by agar streak dilution method; type: functional; how it was run: as §3
Candida albicans [22] = experiment: Antifungal activity against Candida albicans at 100 ug/disc after 24 hrs by disc diffusion method; type: functional; settings: read-out: DIZ; how it was run: as §1
Shigella flexneri [23] = experiment: Antibacterial activity against Shigella flexneri after 24 hrs by agar streak dilution method; type: functional; how it was run: as §3
Staphylococcus aureus [24] = experiment: Antibacterial activity against Staphylococcus aureus at 100 ug/disc after 24 hrs by disc diffusion method; type: functional; settings: read-out: DIZ; how it was run: as §1

Q: Which results are given for `CCN1CCN(CC2SC(c3ccc(OC)c(OC)c3)N(c3ccc(Nc4nc(Oc5cc(=O)n(C)c6ccccc56)nc(N(C)C)n4)cc3)C2=O)CC1` (configuration not stated)?
A: zone of inhibition at 100 µg/disc (Shigella flexneri [1]): 22 mm; MIC (Aspergillus clavatus [2]): 50 µg/mL (≈ 66.5 µM); zone of inhibition at 100 µg/disc (Bacillus cereus [3]): 24 mm; zone of inhibition at 100 µg/disc (Proteus vulgaris [4]): 23 mm; MIC (Candida albicans [5]): 50 µg/mL (≈ 66.5 µM); zone of inhibition at 100 µg/disc (Klebsiella pneumoniae [6]): 23 mm; MIC (Pseudomonas aeruginosa [7]): 12.5 µg/mL (≈ 16.6 µM); zone of inhibition at 100 µg/disc (Aspergillus fumigatus [8]): 26 mm; zone of inhibition at 100 µg/disc (Salmonella typhi [9]): 25 mm; zone of inhibition at 100 µg/disc (Pseudomonas aeruginosa [10]): 24 mm; zone of inhibition at 100 µg/disc (Aspergillus niger [11]): 21 mm; MIC (Aspergillus fumigatus [12]): 25 µg/mL (≈ 33.2 µM); MIC (Staphylococcus aureus [13]): 25 µg/mL (≈ 33.2 µM); MIC (Salmonella typhi [14]): 25 µg/mL (≈ 33.2 µM); zone of inhibition at 100 µg/disc (Escherichia coli [15]): 24 mm; MIC (Escherichia coli [16]): 25 µg/mL (≈ 33.2 µM); MIC (Proteus vulgaris [17]): 50 µg/mL (≈ 66.5 µM); zone of inhibition at 100 µg/disc (Aspergillus clavatus [18]): 24 mm; MIC (Klebsiella pneumoniae [19]): 50 µg/mL (≈ 66.5 µM); MIC (Aspergillus niger [20]): 100 µg/mL (≈ 133 µM); MIC (Bacillus cereus [21]): 12.5 µg/mL (≈ 16.6 µM); zone of inhibition at 100 µg/disc (Candida albicans [22]): 23 mm; MIC (Shigella flexneri [23]): 50 µg/mL (≈ 66.5 µM); zone of inhibition at 100 µg/disc (Staphylococcus aureus [24]): 23 mm

Q: How did the zone of inhibition at 100 µg/disc (Shigella flexneri [1]) turn out when `CCN1CCN(CC2SC(c3ccc(O)cc3O)N(c3ccc(Nc4nc(Oc5cc(=O)n(C)c6ccccc56)nc(N(C)C)n4)cc3)C2=O)CC1` (configuration not stated) was run?
A: 16 mm

Q: And the MIC (Aspergillus clavatus [2])?
A: 100 µg/mL (≈ 138 µM)

Q: What about the zone of inhibition at 100 µg/disc (Bacillus cereus [3]) of the same molecule?
A: 17 mm

Q: And the zone of inhibition at 100 µg/disc (Proteus vulgaris [4])?
A: 14 mm

Q: What about the MIC (Candida albicans [5]) of the same molecule?
A: 100 µg/mL (≈ 138 µM)

Q: And the zone of inhibition at 100 µg/disc (Klebsiella pneumoniae [6])?
A: 16 mm

Q: And the MIC (Pseudomonas aeruginosa [7])?
A: 100 µg/mL (≈ 138 µM)

Q: What about the zone of inhibition at 100 µg/disc (Aspergillus fumigatus [8]) of the same molecule?
A: 15 mm

Q: And the zone of inhibition at 100 µg/disc (Salmonella typhi [9])?
A: 14 mm

Q: And the zone of inhibition at 100 µg/disc (Pseudomonas aeruginosa [10])?
A: 17 mm

Q: What about the zone of inhibition at 100 µg/disc (Aspergillus niger [11]) of the same molecule?
A: 11 mm

Q: What about the MIC (Aspergillus fumigatus [12]) of the same molecule?
A: 100 µg/mL (≈ 138 µM)

Q: What about the MIC (Staphylococcus aureus [13]) of the same molecule?
A: 100 µg/mL (≈ 138 µM)

Q: And the MIC (Salmonella typhi [14])?
A: 100 µg/mL (≈ 138 µM)

Q: And the zone of inhibition at 100 µg/disc (Escherichia coli [15])?
A: 15 mm

Q: What about the MIC (Escherichia coli [16]) of the same molecule?
A: 100 µg/mL (≈ 138 µM)

Q: What about the MIC (Proteus vulgaris [17]) of the same molecule?
A: 100 µg/mL (≈ 138 µM)

Q: And the zone of inhibition at 100 µg/disc (Aspergillus clavatus [18])?
A: 17 mm

Q: What about the MIC (Klebsiella pneumoniae [19]) of the same molecule?
A: 100 µg/mL (≈ 138 µM)

Q: What about the MIC (Aspergillus niger [20]) of the same molecule?
A: 100 µg/mL (≈ 138 µM)

Q: What about the MIC (Bacillus cereus [21]) of the same molecule?
A: 100 µg/mL (≈ 138 µM)

Q: And the zone of inhibition at 100 µg/disc (Candida albicans [22])?
A: < 10 mm

Q: And the MIC (Shigella flexneri [23])?
A: 100 µg/mL (≈ 138 µM)

Q: What about the zone of inhibition at 100 µg/disc (Staphylococcus aureus [24]) of the same molecule?
A: 15 mm

Q: Which results are given for `CCN1CCN(CC2SC(c3cccc(O)c3O)N(c3ccc(Nc4nc(Oc5cc(=O)n(C)c6ccccc56)nc(N(C)C)n4)cc3)C2=O)CC1` (configuration not stated)?
A: zone of inhibition at 100 µg/disc (Shigella flexneri [1]): < 10 mm; MIC (Aspergillus clavatus [2]): 100 µg/mL (≈ 138 µM); zone of inhibition at 100 µg/disc (Bacillus cereus [3]): 12 mm; zone of inhibition at 100 µg/disc (Proteus vulgaris [4]): 13 mm; MIC (Candida albicans [5]): 100 µg/mL (≈ 138 µM); zone of inhibition at 100 µg/disc (Klebsiella pneumoniae [6]): 16 mm; MIC (Pseudomonas aeruginosa [7]): 100 µg/mL (≈ 138 µM); zone of inhibition at 100 µg/disc (Aspergillus fumigatus [8]): 13 mm; zone of inhibition at 100 µg/disc (Salmonella typhi [9]): 14 mm; zone of inhibition at 100 µg/disc (Pseudomonas aeruginosa [10]): 11 mm; zone of inhibition at 100 µg/disc (Aspergillus niger [11]): < 10 mm; MIC (Aspergillus fumigatus [12]): 100 µg/mL (≈ 138 µM); MIC (Staphylococcus aureus [13]): 100 µg/mL (≈ 138 µM); MIC (Salmonella typhi [14]): 100 µg/mL (≈ 138 µM); zone of inhibition at 100 µg/disc (Escherichia coli [15]): < 10 mm; MIC (Escherichia coli [16]): 100 µg/mL (≈ 138 µM); MIC (Proteus vulgaris [17]): 100 µg/mL (≈ 138 µM); zone of inhibition at 100 µg/disc (Aspergillus clavatus [18]): 12 mm; MIC (Klebsiella pneumoniae [19]): 100 µg/mL (≈ 138 µM); MIC (Aspergillus niger [20]): 100 µg/mL (≈ 138 µM); MIC (Bacillus cereus [21]): 100 µg/mL (≈ 138 µM); zone of inhibition at 100 µg/disc (Candida albicans [22]): < 10 mm; MIC (Shigella flexneri [23]): 100 µg/mL (≈ 138 µM); zone of inhibition at 100 µg/disc (Staphylococcus aureus [24]): < 10 mm
